“And” between values parts separate entries of the source, which are not always exact repeats. Equal entries are not always repeated.
System: HEK-293T
Assay: Multiplex assay against HEK293T
Type: toxicity, cell-based
Conditions: human
Outline: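 Cells stained live at seeding with Hoechst33342, BioTracker Green Microtubule Cytoskeleton Dye, MitoTracker Red and Annexin V Alexa Fluor 680 were imaged on a CQ1 microscope at 37°C and 5% CO2 after compound addition. Their classification by CellPathfinder machine-learning gating ran from Hoechst high-intensity objects versus normal cells, to healthy, pyknosed or fragmented nuclei among normal cells, to mitotic or apoptotic among pyknosed cells. Tubulin, mitochondrial-mass and membrane-permeability phenotypes are per cents of healthy-nucleus cells.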

[1] = 12 h, 1 µM, compound concentration 1 uM
[2] = 12 h, 10 µM, compound concentration 10 uM
[3] = 24 h, 1 µM, compound concentration 1 uM
[4] = 24 h, 10 µM, compound concentration 10 uM
[5] = 48 h, 1 µM, compound concentration 1 uM
[6] = 48 h, 10 µM, compound concentration 10 uM

Cc1cc(NC(=O)NCCN2CCC(O)(Cc3ccccc3)CC2)c2ccccc2n1 [PALOSURAN]
Population Apoptotic (%) [1]: 36% and 48%
Population Fragmented Nuclei (%) [1]: 7% and 9%
Population Healthy Nuclei (%) [1]: 77% and 81%
Population Hoechst High Intensity Objects (%) [1]: 6% and 9%
Population Membrane Permeable-Phenotype (%) [1]: 0%
Population Mitochondria Different-Phenotype (%) [1]: 42% and 57%
Population Mitotic Cells (%) [1]: 63% and 52%
Population Normal (%) [1]: 93% and 90%
Population Pyknosed Nuclei (%) [1]: 14% and 8%
Population Tubulin-Different-Phenotype (%) [1]: 25% and 26%
Total Cell Count [1]: 373 and 326
Population Apoptotic (%) [2]: 38% and 61%
Population Fragmented Nuclei (%) [2]: 5%
Population Healthy Nuclei (%) [2]: 81% and 75%
Population Hoechst High Intensity Objects (%) [2]: 8%
Population Membrane Permeable-Phenotype (%) [2]: 0%
Population Mitochondria Different-Phenotype (%) [2]: 53% and 76%
Population Mitotic Cells (%) [2]: 61% and 38%
Population Normal (%) [2]: 91%
Population Pyknosed Nuclei (%) [2]: 12% and 18%
Population Tubulin-Different-Phenotype (%) [2]: 41% and 42%
Total Cell Count [2]: 461 and 346
Population Apoptotic (%) [3]: 17% and 46%
Population Fragmented Nuclei (%) [3]: 9% and 10%
Population Healthy Nuclei (%) [3]: 78% and 76%
Population Hoechst High Intensity Objects (%) [3]: 6% and 4%
Population Membrane Permeable-Phenotype (%) [3]: 0%
Population Mitochondria Different-Phenotype (%) [3]: 24% and 45%
Population Mitotic Cells (%) [3]: 82% and 53%
Population Normal (%) [3]: 93% and 95%
Population Pyknosed Nuclei (%) [3]: 11% and 13%
Population Tubulin-Different-Phenotype (%) [3]: 19% and 14%
Total Cell Count [3]: 511 and 343
Population Apoptotic (%) [4]: 35% and 51%
Population Fragmented Nuclei (%) [4]: 8% and 7%
Population Healthy Nuclei (%) [4]: 79% and 83%
Population Hoechst High Intensity Objects (%) [4]: 4% and 6%
Population Membrane Permeable-Phenotype (%) [4]: 0%
Population Mitochondria Different-Phenotype (%) [4]: 43% and 64%
Population Mitotic Cells (%) [4]: 64% and 48%
Population Normal (%) [4]: 95% and 93%
Population Pyknosed Nuclei (%) [4]: 11% and 9%
Population Tubulin-Different-Phenotype (%) [4]: 32% and 26%
Total Cell Count [4]: 598 and 396
Population Apoptotic (%) [5]: 19% and 32%
Population Fragmented Nuclei (%) [5]: 15% and 13%
Population Healthy Nuclei (%) [5]: 79% and 81%
Population Hoechst High Intensity Objects (%) [5]: 3%
Population Membrane Permeable-Phenotype (%) [5]: 1% and 0%
Population Mitochondria Different-Phenotype (%) [5]: 16% and 24%
Population Mitotic Cells (%) [5]: 80% and 67%
Population Normal (%) [5]: 96%
Population Pyknosed Nuclei (%) [5]: 5%
Population Tubulin-Different-Phenotype (%) [5]: 12% and 15%
Total Cell Count [5]: 938 and 552
Population Apoptotic (%) [6]: 29% and 41%
Population Fragmented Nuclei (%) [6]: 15% and 9%
Population Healthy Nuclei (%) [6]: 75% and 84%
Population Hoechst High Intensity Objects (%) [6]: 5% and 4%
Population Membrane Permeable-Phenotype (%) [6]: 0%
Population Mitochondria Different-Phenotype (%) [6]: 34% and 42%
Population Mitotic Cells (%) [6]: 70% and 58%
Population Normal (%) [6]: 94% and 95%
Population Pyknosed Nuclei (%) [6]: 8% and 6%
Population Tubulin-Different-Phenotype (%) [6]: 17% and 19%
Total Cell Count [6]: 874 and 570

CCn1c(-c2ccncc2)cc2c1CCNC2=O
Population Apoptotic (%) [1]: 15.09% and 7.09%
Population Fragmented Nuclei (%) [1]: 1.92% and 1.82%
Population Hoechst High Intensity Objects (%) [1]: 0.95% and 0%
Population Membrane Permeable-Phenotype (%) [1]: 2.72% and 0%
Population Mitochondria Different-Phenotype (%) [1]: 35.37% and 23.81%
Population Mitotic Cells (%) [1]: 84.91% and 92.91%
Population Normal (%) [1]: 99.05% and 100%
Population Pyknosed Nuclei (%) [1]: 50.96% and 85.45%
Population Tubulin-Different-Phenotype (%) [1]: 7.48% and 14.29%
Total Cell Count [1]: 315 and 165
Population Apoptotic (%) [2]: 15.05% and 13.74%
Population Fragmented Nuclei (%) [2]: 0.77% and 4.17%
Population Hoechst High Intensity Objects (%) [2]: 0%
Population Membrane Permeable-Phenotype (%) [2]: 0% and 14.29%
Population Mitochondria Different-Phenotype (%) [2]: 31.51% and 14.29%
Population Mitotic Cells (%) [2]: 84.95% and 86.26%
Population Normal (%) [2]: 100%
Population Pyknosed Nuclei (%) [2]: 71.26% and 90.97%
Population Tubulin-Different-Phenotype (%) [2]: 5.48% and 14.29%
Total Cell Count [2]: 261 and 144
Population Apoptotic (%) [3]: 31.73% and 15.24%
Population Fragmented Nuclei (%) [3]: 2.16% and 2.84%
Population Hoechst High Intensity Objects (%) [3]: 0.27% and 0%
Population Membrane Permeable-Phenotype (%) [3]: 1.16% and 6.25%
Population Mitochondria Different-Phenotype (%) [3]: 23.17% and 18.75%
Population Mitotic Cells (%) [3]: 68.27% and 84.76%
Population Normal (%) [3]: 99.73% and 100%
Population Pyknosed Nuclei (%) [3]: 28.03% and 74.47%
Population Tubulin-Different-Phenotype (%) [3]: 32.43% and 18.75%
Total Cell Count [3]: 372 and 141
Population Apoptotic (%) [4]: 46.45% and 34.13%
Population Fragmented Nuclei (%) [4]: 1.6% and 3.57%
Population Hoechst High Intensity Objects (%) [4]: 0%
Population Membrane Permeable-Phenotype (%) [4]: 0%
Population Mitochondria Different-Phenotype (%) [4]: 30.77% and 44.44%
Population Mitotic Cells (%) [4]: 53.55% and 65.87%
Population Normal (%) [4]: 100%
Population Pyknosed Nuclei (%) [4]: 62% and 90%
Total Cell Count [4]: 250 and 140
Population Apoptotic (%) [5]: 33.96% and 24.19%
Population Fragmented Nuclei (%) [5]: 5.74% and 0%
Population Healthy Nuclei (%) [5]: 80.42% and 45.61%
Population Hoechst High Intensity Objects (%) [5]: 0.78% and 0.87%
Population Membrane Permeable-Phenotype (%) [5]: 2.6% and 0%
Population Mitochondria Different-Phenotype (%) [5]: 61.36% and 40.38%
Population Mitotic Cells (%) [5]: 66.04% and 75.81%
Population Normal (%) [5]: 99.22% and 99.13%
Population Apoptotic (%) [6]: 66.43% and 44.74%
Population Fragmented Nuclei (%) [6]: 1.61% and 5.88%
Population Hoechst High Intensity Objects (%) [6]: 0%
Population Membrane Permeable-Phenotype (%) [6]: 0%
Population Mitochondria Different-Phenotype (%) [6]: 82.35% and 78.57%
Population Mitotic Cells (%) [6]: 33.57% and 55.26%
Population Normal (%) [6]: 100%
Population Pyknosed Nuclei (%) [6]: 57.43% and 83.82%
Total Cell Count [6]: 249 and 136

COC(=O)C1=C(C)NC(C)=C(C(=O)OC(C)C)C1c1cccc2nonc12 (stereo not drawn) [ISRADIPINE]
Population Apoptotic (%) [1]: 14.42% and 4.72%
Population Fragmented Nuclei (%) [1]: 2.79% and 5.84%
Population Hoechst High Intensity Objects (%) [1]: 0%
Population Membrane Permeable-Phenotype (%) [1]: 0%
Population Mitochondria Different-Phenotype (%) [1]: 37.14% and 47.83%
Population Mitotic Cells (%) [1]: 85.58% and 95.28%
Population Normal (%) [1]: 100%
Population Pyknosed Nuclei (%) [1]: 32.2% and 77.37%
Total Cell Count [1]: 323 and 137
Population Apoptotic (%) [2]: 3.97% and 9.29%
Population Fragmented Nuclei (%) [2]: 0.97% and 1.28%
Population Hoechst High Intensity Objects (%) [2]: 0.32% and 0%
Population Membrane Permeable-Phenotype (%) [2]: 0.65% and 0%
Population Mitochondria Different-Phenotype (%) [2]: 39.61% and 35.71%
Population Mitotic Cells (%) [2]: 96.03% and 90.71%
Population Normal (%) [2]: 99.68% and 100%
Population Pyknosed Nuclei (%) [2]: 49.03% and 89.74%
Total Cell Count [2]: 309 and 156
Population Apoptotic (%) [3]: 10.81% and 2.08%
Population Fragmented Nuclei (%) [3]: 3.28% and 3.47%
Population Healthy Nuclei (%) [3]: 76.5% and 41.04%
Population Hoechst High Intensity Objects (%) [3]: 0% and 1.14%
Population Membrane Permeable-Phenotype (%) [3]: 2.62% and 1.41%
Population Mitochondria Different-Phenotype (%) [3]: 16.9% and 15.49%
Population Mitotic Cells (%) [3]: 89.19% and 97.92%
Population Normal (%) [3]: 100% and 98.86%
Population Pyknosed Nuclei (%) [3]: 20.22% and 55.49%
Population Tubulin-Different-Phenotype (%) [3]: 7.62% and 1.41%
Population Apoptotic (%) [4]: 14.52% and 14.29%
Population Fragmented Nuclei (%) [4]: 1% and 1.72%
Population Hoechst High Intensity Objects (%) [4]: 0.5% and 0%
Population Membrane Permeable-Phenotype (%) [4]: 1.48% and 0%
Population Mitochondria Different-Phenotype (%) [4]: 27.68% and 22.58%
Population Mitotic Cells (%) [4]: 85.48% and 85.71%
Population Normal (%) [4]: 99.5% and 100%
Population Pyknosed Nuclei (%) [4]: 31.08% and 80.46%
Population Tubulin-Different-Phenotype (%) [4]: 40.59% and 25.81%
Total Cell Count [4]: 401 and 174
Population Apoptotic (%) [5]: 8.94% and 17.46%
Population Fragmented Nuclei (%) [5]: 4.71% and 1.73%
Population Healthy Nuclei (%) [5]: 86.76% and 76.47%
Population Hoechst High Intensity Objects (%) [5]: 0% and 1.03%
Population Membrane Permeable-Phenotype (%) [5]: 5.91% and 5.88%
Population Mitochondria Different-Phenotype (%) [5]: 13.5% and 15.84%
Population Mitotic Cells (%) [5]: 91.06% and 82.54%
Population Normal (%) [5]: 100% and 98.97%
Population Pyknosed Nuclei (%) [5]: 8.52% and 21.8%
Population Apoptotic (%) [6]: 9.09% and 15.38%
Population Fragmented Nuclei (%) [6]: 2.12% and 2.49%
Population Healthy Nuclei (%) [6]: 83.92% and 48.96%
Population Hoechst High Intensity Objects (%) [6]: 0.14% and 0%
Population Membrane Permeable-Phenotype (%) [6]: 6.22% and 3.39%
Population Mitochondria Different-Phenotype (%) [6]: 41.85% and 34.75%
Population Mitotic Cells (%) [6]: 90.91% and 84.62%
Population Normal (%) [6]: 99.86% and 100%
Total Cell Count [6]: 710 and 241

— ChEMBL document CHEMBL5724801, “EUbOPEN Chemogenomics Library - Multiplex” (2024)
